The text below walks through data of ChEMBL document CHEMBL1122329, “Synthesis and antianxiety activity of (omega-piperazinylalkoxy)indan derivatives” (J Med Chem, 1983).

For orientation: inhibition in vivo means the change of the read-out against control, counted positive when it falls. Low values mean little suppression, high ones strong suppression. For orientation: ED50 means the dose that gives a 50% effect, or the effect in half of the subjects. A higher ED50 goes with weaker potency.

Common to all, as to format: functional
The test system of assay [1] is Mus musculus. Nature of the assay: Anti-morphine activity against morphine-induced Straub''s tail reaction in mice expressed as % inhibition at 25 mg/kg peroral administration. Particulars: route oral. Put shortly: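 Six mice per group received test compounds orally 1 h before morphine (20 mg/kg ip). Straub's tail reaction was scored as the index of morphine's CNS stimulant action.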

Assay [2] concerns Mus musculus. Nature of the assay: Anti-fighting potency against foot shock induced fighting behavior in mice expressed as % inhibition at 25 mg/kg peroral administration. Particulars: route oral.
The test system of assay [3] is Mus musculus. Nature of the assay: Anti-morphine activity against the morphine-induced Straub's tail reaction in mice on peroral administration. Particulars: po. An outline of the steps: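 Mice, six per group, dosed orally with test compound 1 h before morphine (20 mg/kg ip); Straub's tail reaction scored as index of morphine CNS stimulation.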

For the molecule `COc1cc2c(cc1OCCCN1CCN(c3ccc(F)cc3)CC1)CCC2`, the inhibition in vivo at 25 mg/kg in the assay with Mus musculus [1] and in the assay with Mus musculus [2] was 100% throughout.

As for `Fc1cccc(N2CCN(CCCCOc3ccc4c(c3)CCC4)CC2)c1`, the inhibition in vivo at 25 mg/kg in the assay with Mus musculus [1] was found to be 17%; with Mus musculus [2] it was 15%.

With `Oc1cc2c(cc1OCCCN1CCN(c3ccc(F)cc3)CC1)CCC2`, the inhibition in vivo at 25 mg/kg in the assay on Mus musculus [1] came out at 0%; in the assay with Mus musculus [2], 25%.

Take `Clc1cccc(N2CCN(CCCCOc3ccc4c(c3)CCC4)CC2)c1`: the inhibition in vivo at 25 mg/kg came out at 0% in the assay on Mus musculus [1] and 37% in the assay with Mus musculus [2].

As to `Clc1cc(Cl)cc(N2CCN(CCCCOc3ccc4c(c3)CCC4)CC2)c1`, the inhibition in vivo at 25 mg/kg with Mus musculus [1] and in the assay with Mus musculus [2] was 0% throughout.

Regarding `CC(=O)c1ccc(N2CCN(CCCOc3ccc4c(c3)CCC4)CC2)cc1`, the values for the inhibition in vivo at 25 mg/kg in the assay with Mus musculus [1] and in the assay with Mus musculus [2] were 0% and 13%, respectively.

For `c1ccc(N2CCN(CCCOc3cccc4c3CCC4)CC2)cc1`, the inhibition in vivo at 25 mg/kg in the assay with Mus musculus [1] worked out at 33%; with Mus musculus [2], 0%.

Consider `O=[N+]([O-])c1ccccc1N1CCN(CCCOc2ccc3c(c2)CCC3)CC1`, for which the inhibition in vivo at 25 mg/kg in the assay on Mus musculus [1] is 43%; in the assay with Mus musculus [2], 8%.

`Clc1ccc(N2CCN(CCCOc3ccc4c(c3)CCC4)CC2)cc1`: the inhibition in vivo at 25 mg/kg with Mus musculus [1] turned out to be 58%; in the assay with Mus musculus [2], 43%.

For `O=[N+]([O-])c1ccc(N2CCN(CCCCOc3ccc4c(c3)CCC4)CC2)cc1`, the inhibition in vivo at 25 mg/kg worked out at 22% with Mus musculus [1] and 0% in the assay with Mus musculus [2].

Consider `Fc1ccc(N2CCN(CCCOc3cccc4c3CCC4)CC2)cc1`, for which the results for the inhibition in vivo at 25 mg/kg in the assay on Mus musculus [1] and with Mus musculus [2] were 25% and 5%, respectively.

Regarding `Cl.Cl.FC(F)(F)c1cccc(N2CCN(CCCCOc3ccc4c(c3)CCC4)CC2)c1`, the inhibition in vivo at 25 mg/kg turned out to be 100% in the assay with Mus musculus [1] and 8% in the assay on Mus musculus [2]. This molecule showed a 50% effective dose (ED50) with Mus musculus [3] of 12.5 mg/kg.

As to `Clc1ccccc1N1CCN(CCCOc2ccc3c(c2)CCC3)CC1`, the values for the inhibition in vivo at 25 mg/kg with Mus musculus [1] and with Mus musculus [2] were 42% and 40%, respectively.

In the case of `Oc1cc2c(cc1OCCCN1CCN(c3ccccc3)CC1)CCC2`, the inhibition in vivo at 25 mg/kg amounted to 0% with Mus musculus [1] and 17% with Mus musculus [2].

`c1ccc(C2CCc3ccc(OCCCN4CCN(c5ccccc5)CC4)cc32)cc1` (centres undefined): the results for the inhibition in vivo at 25 mg/kg with Mus musculus [1] and in the assay on Mus musculus [2] were 34% and 0%, respectively.

`Fc1cc2c(cc1OCCCN1CCN(c3cccc(Cl)c3)CC1)CCC2`: the inhibition in vivo at 25 mg/kg in the assay on Mus musculus [1] and in the assay on Mus musculus [2] was 92% throughout.

Take `O=[N+]([O-])c1cc2c(cc1OCCCN1CCN(c3ccccc3)CC1)CCC2`: the values for the inhibition in vivo at 25 mg/kg in the assay on Mus musculus [1] and in the assay with Mus musculus [2] were 24% and 67%, respectively.

Take `CCC1CCc2ccc(OCCCN3CCN(c4ccc(F)cc4)CC3)cc21` (centres undefined): the inhibition in vivo at 25 mg/kg in the assay on Mus musculus [1] turned out to be 44%; in the assay with Mus musculus [2], 67%.

Take `FC(F)(F)c1cccc(N2CCN(CCCCCOc3ccc4c(c3)CCC4)CC2)c1`: the inhibition in vivo at 25 mg/kg is 66% in the assay on Mus musculus [1] and 33% with Mus musculus [2].

For `COc1ccc(N2CCN(CCCOc3ccc4c(c3)CCC4)CC2)cc1`, the inhibition in vivo at 25 mg/kg with Mus musculus [1] is 37%; with Mus musculus [2], 60%.

As for `Fc1ccc(N2CCN(CCCCOc3ccc4c(c3)CCC4)CC2)cc1`, the inhibition in vivo at 25 mg/kg came to 100% with Mus musculus [1] and 70% in the assay with Mus musculus [2].

As for `Fc1cc2c(cc1OCCCN1CCN(c3cccc(C(F)(F)F)c3)CC1)CCC2`, the inhibition in vivo at 25 mg/kg was found to be 20% in the assay on Mus musculus [1] and 0% in the assay on Mus musculus [2].

On to `Fc1ccc(N2CCN(CCCCCOc3ccc4c(c3)CCC4)CC2)cc1`, for which the results for the inhibition in vivo at 25 mg/kg with Mus musculus [1] and in the assay on Mus musculus [2] were 71% and 58%, respectively.

As for `COc1cc2c(cc1OCCCN1CCN(c3ccccc3)CC1)CCC2`, the inhibition in vivo at 25 mg/kg with Mus musculus [1] came to 65%; in the assay on Mus musculus [2], 50%.

Turning to `O=[N+]([O-])c1ccc(N2CCN(CCCOc3ccc4c(c3)CCC4)CC2)cc1`, the inhibition in vivo at 25 mg/kg in the assay on Mus musculus [1] was determined as 26%; with Mus musculus [2], 0%.

With `Clc1cccc(N2CCN(CCCOc3ccc4c(c3)CCC4)CC2)c1`, the inhibition in vivo at 25 mg/kg in the assay on Mus musculus [1] and in the assay on Mus musculus [2] was 83% each time.

`Clc1ccc(N2CCN(CCCOc3cc4c(cc3Cl)CCC4)CC2)cc1`: the inhibition in vivo at 25 mg/kg is 36% in the assay on Mus musculus [1] and 33% in the assay with Mus musculus [2].

As to `FC(F)(F)c1cccc(N2CCN(CCCOc3ccc4c(c3)CCC4)CC2)c1`, the inhibition in vivo at 25 mg/kg in the assay on Mus musculus [1] worked out at 73%; in the assay on Mus musculus [2] it was 0%.

Turning to `Fc1cc2c(cc1OCCCCN1CCN(c3ccccc3)CC1)CCC2`, the inhibition in vivo at 25 mg/kg in the assay with Mus musculus [1] was found to be 79%; in the assay with Mus musculus [2] it was 33%.

On to `Oc1cc2c(cc1OCCCN1CCN(c3cccc(Cl)c3)CC1)CCC2`, for which the figures for the inhibition in vivo at 25 mg/kg in the assay with Mus musculus [1] and in the assay on Mus musculus [2] were 29% and 0%, respectively.

On to `Fc1ccc(N2CCN(CCOc3ccc4c(c3)CCC4)CC2)cc1`, for which the inhibition in vivo at 25 mg/kg in the assay with Mus musculus [1] came to 0%; with Mus musculus [2] it was 40%.

Take `COc1ccccc1N1CCN(CCCCOc2ccc3c(c2)CCC3)CC1`: the inhibition in vivo at 25 mg/kg in the assay on Mus musculus [1] amounted to 42%; in the assay with Mus musculus [2], 33%.

Take `COc1ccccc1N1CCN(CCCOc2ccc3c(c2)CCC3)CC1`: the inhibition in vivo at 25 mg/kg with Mus musculus [1] amounted to 19%; in the assay on Mus musculus [2], 0%.

Regarding `Clc1cc(Cl)cc(N2CCN(CCCOc3ccc4c(c3)CCC4)CC2)c1`, the inhibition in vivo at 25 mg/kg with Mus musculus [1] and in the assay on Mus musculus [2] was 0% each time.

For the molecule `c1ccc(N2CCN(CCCCOc3ccc4c(c3)CCC4)CC2)cc1`, the inhibition in vivo at 25 mg/kg was 50% with Mus musculus [1] and 75% in the assay on Mus musculus [2].

`Fc1cccc(N2CCN(CCCOc3ccc4c(c3)CCC4)CC2)c1`: the inhibition in vivo at 25 mg/kg in the assay on Mus musculus [1] is 42%; with Mus musculus [2] it was 19%.

In the case of `Cc1cc2c(cc1OCCCN1CCN(c3ccc(F)cc3)CC1)CCC2`, the inhibition in vivo at 25 mg/kg was determined as 31% in the assay on Mus musculus [1] and 50% in the assay on Mus musculus [2].

On to `c1ccc(N2CCN(CCCCCOc3ccc4c(c3)CCC4)CC2)cc1`, for which the inhibition in vivo at 25 mg/kg in the assay on Mus musculus [1] stood at 25%; in the assay with Mus musculus [2], 27%.

In the case of `COc1ccc(N2CCN(CCCCOc3ccc4c(c3)CCC4)CC2)cc1`, the inhibition in vivo at 25 mg/kg in the assay on Mus musculus [1] worked out at 14%; in the assay on Mus musculus [2] it was 17%.

Regarding `c1ccc(N2CCN(CCOc3ccc4c(c3)CCC4)CC2)cc1`, the inhibition in vivo at 25 mg/kg was 17% with Mus musculus [1] and 0% in the assay with Mus musculus [2].

For the molecule `Fc1ccc(N2CCN(CCCOc3ccc4c(c3)C(c3ccccc3)CC4)CC2)cc1` (centres undefined), the inhibition in vivo at 25 mg/kg was 32% in the assay with Mus musculus [1] and 17% with Mus musculus [2].

As to `Fc1ccc(N2CCN(CCCOc3cc4c(cc3F)CCC4)CC2)cc1`, the results for the inhibition in vivo at 25 mg/kg with Mus musculus [1] and with Mus musculus [2] were 97% and 100%, respectively.

On to `O=[N+]([O-])c1cc2c(cc1OCCCN1CCN(c3ccc(F)cc3)CC1)CCC2`, for which the inhibition in vivo at 25 mg/kg stood at 28% with Mus musculus [1] and 58% with Mus musculus [2].

On to `Clc1ccc(N2CCN(CCCCOc3ccc4c(c3)CCC4)CC2)cc1`, for which the figures for the inhibition in vivo at 25 mg/kg in the assay on Mus musculus [1] and in the assay with Mus musculus [2] were 33% and 31%, respectively.
